In the library only some 4% were active in any assay of this set; here they are far more common.
KCNQ1 block – human KCNQ1 channel inhibition. P51787. CHO-K1 KCNQ1, FluxOR thallium flux fluorescence; stronger effect = higher value. B-score at 10 µM. 310,000 tested, 1.3% active;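 active = compounds whose thallium flux B-score, printed positive for inhibition, exceeds three library SD while starting fluorescence stays within three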;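 note: channel opened by potassium depolarization with thallium stimulus after 20 min compound exposure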
KCNK3 inh – human KCNK3 channel inhibition, primary screen; CHO-KCNK3 thallium flux, FluxOR fluorescence; stronger effect = lower value; B-score at 10 µM; 340,000 tested, 0.84% active;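 active = B-score under library mean minus 4 SD, starting fluorescence ratio at most library mean plus 5 SD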;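 note: more negative B-score means stronger inhibition of thallium flux through KCNK3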
hERG protect – compounds protecting human hERG from proarrhythmic drug block. 310,000 tested, 0.51% active. CHO-hERG, FluxOR thallium flux, dofetilide IC70 present. activation (rescue from dofetilide block), less the hit threshold, % at 10 µM. Q12809;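 active = activation above the mean of controls blocked by dofetilide plus 5 SD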;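 note: thallium influx through hERG after potassium depolarization seen as dye fluorescence rise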
KCNQ1 act – human KCNQ1 channel potentiation or activation; B-score at 10 µM; 310,000 tested, 0.35% active; CHO-K1 KCNQ1, thallium flux FluxOR fluorescence; stronger effect = higher value;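 active = fluorescence ratio B-score, a plate-corrected score, at least three library SD, with initial intensity B-score within 5 SD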
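Schedule – 37 °C overnight plating, 90-min dark dye load, 20-min compound pretreatment · System – stable KCNQ1 CHO-K1 line · Probe or stimulus – thallium- and potassium-containing depolarizing buffer · Measured by – kinetic FluxOR fluorescence, 10 s baseline plus 110 s post-stimulus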
KCNK9 inh – human KCNK9 channel inhibition. B-score at 10 µM. Q9NPC2. 310,000 tested, 1.2% active. AID 488922. HEK293 KCNK9, FluxOR thallium flux fluorescence; stronger effect = lower value;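 active = ratio B-score over 3 SD below the library mean, with starting fluorescence within 5 SD of its mean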;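 note: negative B-score means less thallium flux so channel inhibition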
Target sequence (Q9NPC2 whole entry, looked up): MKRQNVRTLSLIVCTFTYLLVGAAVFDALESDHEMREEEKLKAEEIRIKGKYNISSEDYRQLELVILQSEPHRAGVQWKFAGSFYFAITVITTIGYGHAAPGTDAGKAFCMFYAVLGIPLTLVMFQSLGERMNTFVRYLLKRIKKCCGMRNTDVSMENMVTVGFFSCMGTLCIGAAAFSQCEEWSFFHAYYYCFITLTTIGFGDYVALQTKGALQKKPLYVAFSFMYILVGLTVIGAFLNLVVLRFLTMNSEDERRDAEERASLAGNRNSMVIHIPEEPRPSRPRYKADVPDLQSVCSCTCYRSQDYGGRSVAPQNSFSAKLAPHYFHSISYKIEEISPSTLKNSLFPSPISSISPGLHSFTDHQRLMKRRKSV
PHOSPHO1 block – PHOSPHO1 (human) inhibition; 290,000 tested, 1.1% active; Q8TCT1; recombinant PHOSPHO1, absorbance phosphatase assay; inhibition, % at 13.3 µM; in the data active = inhibition above about 60%
Target sequence (Q8TCT1 whole entry, looked up): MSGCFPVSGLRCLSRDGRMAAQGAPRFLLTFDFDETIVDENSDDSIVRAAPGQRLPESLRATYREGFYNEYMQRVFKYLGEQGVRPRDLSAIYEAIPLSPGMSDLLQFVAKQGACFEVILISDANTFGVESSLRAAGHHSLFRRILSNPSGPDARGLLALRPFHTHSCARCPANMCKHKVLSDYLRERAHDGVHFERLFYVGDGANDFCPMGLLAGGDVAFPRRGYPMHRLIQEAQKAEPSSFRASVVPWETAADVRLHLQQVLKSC
Hits are given with their value.

Results for O=C(CCN1CCOCC1)Nc1ccccc1 ?
KCNQ1 block: inactive; KCNK3 inh: inactive; hERG protect: 5.1; KCNQ1 act: inactive; KCNK9 inh: inactive; PHOSPHO1 block: inactive

How did CC(=O)Nc1ccc2oc(-c3ccccc3Br)nc2c1 do in these assays?
KCNQ1 block: inactive; KCNK3 inh: inactive; hERG protect: inactive; KCNQ1 act: inactive; KCNK9 inh: inactive; PHOSPHO1 block: inactive

How did COc1ccc(-c2cnn3c4c(c(C)nc23)CCN4C(C)C)cc1OC do in these assays?
KCNQ1 block: inactive; KCNK3 inh: inactive; hERG protect: inactive; KCNQ1 act: inactive; KCNK9 inh: inactive; PHOSPHO1 block: 62

What do the screens show for `COC(=O)c1ccc(CN2C(=O)NC3(CCCCC3C)C2=O)o1` (stereo unspecified)?
KCNQ1 block: inactive; KCNK3 inh: inactive; hERG protect: inactive; KCNQ1 act: inactive; KCNK9 inh: inactive; PHOSPHO1 block: 69.9

What do the screens show for `CCCOc1ccc(C2CC(=O)NC2=O)cc1` (stereo unspecified)?
KCNQ1 block: inactive; KCNK3 inh: inactive; hERG protect: inactive; KCNQ1 act: inactive; KCNK9 inh: inactive; PHOSPHO1 block: inactive

What do the screens show for `COc1ccc(C)cc1Nc1n[n+](-c2ccccc2)c(-c2cc(OC)c(OC)cc2Br)s1`?
KCNQ1 block: 7; KCNK3 inh: inactive; hERG protect: inactive; KCNQ1 act: inactive; KCNK9 inh: inactive; PHOSPHO1 block: inactive

How did CN1CCN(c2ccccc2NC(=O)c2ccc(-c3ccccc3)cc2)CC1 do in these assays?
KCNQ1 block: inactive; KCNK3 inh: -8.8; hERG protect: inactive; KCNQ1 act: inactive; KCNK9 inh: inactive; PHOSPHO1 block: inactive

Results for COc1ccc(N(Cc2cc3ccccc3[nH]c2=O)S(=O)(=O)c2ccc(OC)cc2)cc1 ?
KCNQ1 block: inactive; KCNK3 inh: inactive; hERG protect: inactive; KCNQ1 act: inactive; KCNK9 inh: -7.2; PHOSPHO1 block: inactive

What do the screens show for `COc1cccc(N2CCN(S(=O)(=O)c3ccc4c(c3)CC(C)N4C(=O)C3CC3)CC2)c1` (stereo unspecified)?
KCNQ1 block: inactive; KCNK3 inh: inactive; hERG protect: inactive; KCNQ1 act: inactive; KCNK9 inh: inactive; PHOSPHO1 block: inactive

How did Cc1cccc(C(=O)Nc2ccc(C(=O)Nc3ccc(O)cc3)cc2)c1 do in these assays?
KCNQ1 block: inactive; KCNK3 inh: inactive; hERG protect: inactive; KCNQ1 act: inactive; KCNK9 inh: inactive; PHOSPHO1 block: 62.4

What do the screens show for `O=C(Nc1ccc(OCC(F)(F)C(F)F)c(C(F)(F)F)c1)c1ccccc1O`?
KCNQ1 block: inactive; KCNK3 inh: inactive; hERG protect: inactive; KCNQ1 act: inactive; KCNK9 inh: -6.6; PHOSPHO1 block: inactive

How did CC(C)(C)NC(=O)C(c1cccnc1)N(C(=O)c1ccc(Cl)nc1)C1CCCC1 (stereo unspecified) do in these assays?
KCNQ1 block: inactive; KCNK3 inh: inactive; hERG protect: inactive; KCNQ1 act: inactive; KCNK9 inh: inactive; PHOSPHO1 block: inactive

Results for COCCn1c(C)cc(C(=O)CSc2ccc3ccccc3n2)c1C ?
KCNQ1 block: inactive; KCNK3 inh: inactive; hERG protect: inactive; KCNQ1 act: inactive; KCNK9 inh: inactive; PHOSPHO1 block: 69

How did CC(C)(O)C#Cc1ccc(CN2CCN(C3CCCCC3)C(CCO)C2)cc1 (stereo unspecified) do in these assays?
KCNQ1 block: inactive; KCNK3 inh: inactive; hERG protect: inactive; KCNQ1 act: inactive; KCNK9 inh: inactive; PHOSPHO1 block: inactive

How did COCC1CCN(C(=O)c2cc(COc3cccc4cnccc34)on2)CC1 do in these assays?
KCNQ1 block: inactive; KCNK3 inh: inactive; hERG protect: inactive; KCNQ1 act: inactive; KCNK9 inh: inactive; PHOSPHO1 block: inactive

Results for CCCCC1(COC(=O)CCC(=O)O)C(=O)N(c2ccccc2)N(c2ccccc2)C1=O ?
KCNK3 inh: inactive

What do the screens show for `CC(=O)Nc1ccc2c(CSc3nnc(N)s3)cc(=O)oc2c1`?
KCNQ1 block: inactive; KCNK3 inh: inactive; hERG protect: inactive; KCNQ1 act: inactive; KCNK9 inh: inactive; PHOSPHO1 block: 69

What do the screens show for `O=C(Nc1ccc(C(F)(F)F)cc1)N1CCN(c2ccnc3cc(Cl)ccc23)CC1`?
KCNQ1 block: 6; KCNK3 inh: inactive; hERG protect: inactive; KCNQ1 act: inactive; KCNK9 inh: inactive; PHOSPHO1 block: inactive

What do the screens show for `O=C(N/N=C/c1cc(Br)cc([N+](=O)[O-])c1O)c1ccc(NC(=O)c2ccc(F)cc2)cc1`?
KCNQ1 block: inactive; KCNK3 inh: inactive; hERG protect: inactive; KCNQ1 act: inactive; KCNK9 inh: inactive; PHOSPHO1 block: inactive

What do the screens show for `O=C(O)C1CCCCC1C(=O)Nc1ccc2c(c1)OCO2` (stereo unspecified)?
KCNQ1 block: inactive; KCNK3 inh: inactive; hERG protect: inactive; KCNQ1 act: inactive; KCNK9 inh: inactive; PHOSPHO1 block: inactive

What do the screens show for `Cn1c(C(=O)Nc2ccc3c(c2)OCCO3)cc2sccc21`?
KCNQ1 block: inactive; KCNK3 inh: inactive; hERG protect: inactive; KCNQ1 act: inactive; KCNK9 inh: inactive; PHOSPHO1 block: inactive

How did COc1cccc(CN2CC(C(=O)NCCOc3ccccc3)CCC2=O)c1 (stereo unspecified) do in these assays?
KCNQ1 block: inactive; KCNK3 inh: inactive; hERG protect: inactive; KCNQ1 act: inactive; KCNK9 inh: inactive; PHOSPHO1 block: inactive

Results for C[C@H](NC(=O)c1nc[nH]c1C(=O)NC(c1ccccc1)c1ccccc1)C(=O)OC(C)(C)C ?
KCNQ1 block: inactive; KCNK3 inh: inactive; hERG protect: inactive; KCNQ1 act: inactive; KCNK9 inh: -6.97; PHOSPHO1 block: inactive

How did CC[n+]1c(/C=C/Nc2ccccc2)oc2ccc(OC)cc21 do in these assays?
KCNQ1 block: inactive; KCNK3 inh: inactive; hERG protect: inactive; KCNQ1 act: inactive; KCNK9 inh: inactive; PHOSPHO1 block: inactive

How did CCOc1ccc(NC(=O)c2ccc(N)cc2)cc1 do in these assays?
KCNQ1 block: inactive; KCNK3 inh: inactive; hERG protect: inactive; KCNQ1 act: 11; KCNK9 inh: inactive; PHOSPHO1 block: inactive

Results for Cc1ccc(CNC(=O)CN(Cc2cccs2)C(=O)C2(C)CC(=O)N=C3C=CC=CN32)cc1 (stereo unspecified) ?
KCNQ1 block: inactive; KCNK3 inh: inactive; hERG protect: inactive; KCNQ1 act: inactive; KCNK9 inh: inactive; PHOSPHO1 block: inactive

Results for CCCCOn1c(C)c(C(=O)OCC)c2c3no[n+]([O-])c3ccc21 ?
KCNQ1 block: inactive; KCNK3 inh: inactive; hERG protect: inactive; KCNQ1 act: inactive; KCNK9 inh: inactive; PHOSPHO1 block: inactive

What do the screens show for `CCCCCNCC(=O)Nc1cccc(C(=O)Nc2cccc(C(F)(F)F)c2)c1`?
KCNQ1 block: 6; KCNK3 inh: inactive; hERG protect: inactive; KCNQ1 act: inactive; KCNK9 inh: inactive; PHOSPHO1 block: inactive

Results for C[n+]1cc[nH]c1SCC(=O)c1ccccc1 ?
KCNQ1 block: inactive; KCNK3 inh: inactive; hERG protect: inactive; KCNQ1 act: inactive; KCNK9 inh: inactive; PHOSPHO1 block: 60

Results for COc1ccc(-c2ccc3c(c2)S(=O)(=O)c2cccc(C(=O)NCCOc4ccccc4Cl)c2C3=O)cc1OC ?
KCNK3 inh: inactive

What do the screens show for `CC(C)(C)c1csc(N/N=C/c2cccnc2)n1`?
KCNQ1 block: inactive; KCNK3 inh: inactive; hERG protect: inactive; KCNQ1 act: inactive; KCNK9 inh: inactive; PHOSPHO1 block: inactive

Results for CCCc1ccc(-c2ccc(C(=O)O)cc2)nc1 ?
KCNQ1 block: inactive; KCNK3 inh: inactive; hERG protect: 5.9; KCNQ1 act: inactive; KCNK9 inh: inactive; PHOSPHO1 block: inactive

Bioassay records deposited in PubChem by several laboratories.
